Source: ChEMBL document CHEMBL5385902, “Synthesis of urea and thiourea derivatives of C20-epi-aminosalinomycin and their activity against Trypanosoma brucei” (Eur J Med Chem, 2023)
Converted amounts (≈) assume the structure as drawn. The source made the active and inactive calls. No cut-off for these calls is given here.

What was measured:
[1] = Cytotoxicity against human HL-60 cells assessed as cell killing incubated for 24 hrs by microscopic analysis; format: toxicity, cell-based; conditions: read-out: MIC
Outline: (§1)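 Bloodstream-form T. brucei 427-221a seeded at 1 × 10^4 mL^-1 or HL-60 cells at 5 × 10^4 mL^-1 in Baltz medium with 16.7% heat-inactivated bovine serum, 0.9% DMSO, 10-fold dilutions 100 μM to 100 nM; 37 °C, 5% CO2. MIC, concentration killing all cells, determined microscopically. Possible values 100 μM down to […].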

[2] = Selectivity index, ratio of GI50 for cytotoxicity against human HL60 cells to GI50 for Trypanocidal activity against bloodstream form of Trypanosoma brucei 427-221a; format: toxicity, cell-based; conditions: read-out: RatioGI50
Outline: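 Ratio of HL-60 GI50 to T. brucei GI50. Both from the resazurin assay in Baltz medium with 16.7% heat-inactivated bovine serum and 0.9% DMSO, 10-fold dilutions 100 μM to 100 nM, 24 h then 48 h with resazurin. GI50 by linear interpolation, three independent experiments.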

[3] = Selectivity index, ratio of MIC for cytotoxicity against human HL60 cells to MIC for Trypanocidal activity against bloodstream form of Trypanosoma brucei 427-221a; format: toxicity, cell-based; conditions: read-out: Selectivity Index
Trypanosoma brucei [4] = test: Trypanocidal activity against bloodstream form of Trypanosoma brucei 427-221a assessed as increase in cell swelling activity at 100 uM measured every 10 min for 60 mins by light scattering method; format: functional, organism-based
Outline: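 Light-scattering cell-volume assay. 1 × 10^7 bloodstream-form T. brucei 427-221a in 200 μL Baltz medium with 100 μM compound and 0.9% DMSO; controls with DMSO only. Absorbance at 490 nm read every 10 min for 60 min; falling absorbance indicates cell swelling. Rate constant k of the absorbance decrease derived. Means of three independent experiments.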

[5] = Cytotoxicity against human HL-60 cells assessed as inhibition of cell growth incubated for 24 hrs and measured at 48 hrs following resazurin challenge by resazurin assay; format: toxicity, cell-based
Outline: (§2)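 Bloodstream-form T. brucei 427-221a (1 × 10^4 mL^-1) or HL-60 cells (5 × 10^4 mL^-1) in Baltz medium with 16.7% heat-inactivated bovine serum, 0.9% DMSO, 10-fold dilutions 100 μM to 100 nM; 37 °C, 5% CO2, 24 h. Resazurin then added, 48 h more; absorbance 570 nm, reference 630 nm. GI50 by linear interpolation; mean and SD of three independent experiments.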

Trypanosoma brucei [6] = test: Trypanocidal activity against bloodstream form of Trypanosoma brucei 427-221a assessed as inhibition of parasite growth incubated for 24 hrs and measured at 48 hrs following resazurin challenge by resazurin assay; format: functional; conditions: time 72 hrs; outline: as §2
Trypanosoma brucei [7] = test: Trypanocidal activity against bloodstream form of Trypanosoma brucei 427-221a assessed as parasite killing incubated for 24 hrs by microscopic analysis; format: functional; outline: as §1
[8] = Lipophilicity, log P of the compound; format: physicochemical; conditions: octanol/water

Compound | MCC at 24 h [1] [µM] | selectivity ratio [2] | selectivity ratio [3] | Activity (Trypanosoma brucei [4]) | GI50 at 72 h [5] [µM] | GI50 (Trypanosoma brucei [6]) [µM] | MIC (Trypanosoma brucei [7]) [µM] | logP [8]
CC[C@@H](C(=O)[C@@H](C)[C@@H](O)[C@H](C)[C@@H]1O[C@@H]([C@@H](CC)C(=O)O)CC[C@@H]1C)[C@H]1O[C@]2(C=C[C@H](N)[C@]3(CC[C@@](C)([C@H]4CC[C@](O)(CC)[C@H](C)O4)O3)O2)[C@H](C)C[C@@H]1C | 100 | 25.2 | 10 | inactive | 83.2 | 3.3 | 10 (≈ 7.5 µg/mL) | –
CCCNC(=O)N[C@H]1C=C[C@]2(O[C@H]([C@@H](CC)C(=O)[C@@H](C)[C@@H](O)[C@H](C)[C@@H]3O[C@@H]([C@@H](CC)C(=O)O)CC[C@@H]3C)[C@@H](C)C[C@H]2C)O[C@@]12CC[C@@](C)([C@H]1CC[C@](O)(CC)[C@H](C)O1)O2 | 100 | 12.7 | 10 | – | 36.7 | 2.9 | 10 (≈ 8.35 µg/mL) | –
Cc1ccc(C(=O)Nc2ccc(S(=O)(=O)O)c3cc(S(=O)(=O)O)cc(S(=O)(=O)O)c23)cc1NC(=O)c1cccc(NC(=O)Nc2cccc(C(=O)Nc3cc(C(=O)Nc4ccc(S(=O)(=O)O)c5cc(S(=O)(=O)O)cc(S(=O)(=O)O)c45)ccc3C)c2)c1 [SURAMIN] | > 100 | > 2560 | > 1000 | – | > 100 | 0.039 | 0.1 (≈ 0.13 µg/mL) | –
CC[C@@H](C(=O)[C@@H](C)[C@@H](O)[C@H](C)[C@@H]1O[C@@H]([C@@H](CC)C(=O)O)CC[C@@H]1C)[C@H]1O[C@]2(C=C[C@H](NC(=O)Nc3ccccc3)[C@]3(CC[C@@](C)([C@H]4CC[C@](O)(CC)[C@H](C)O4)O3)O2)[C@H](C)C[C@@H]1C | 100 | 15.5 | 10 | – | 44.9 | 2.9 | 10 (≈ 8.69 µg/mL) | –
C=CCNC(=O)N[C@H]1C=C[C@]2(O[C@H]([C@@H](CC)C(=O)[C@@H](C)[C@@H](O)[C@H](C)[C@@H]3O[C@@H]([C@@H](CC)C(=O)O)CC[C@@H]3C)[C@@H](C)C[C@H]2C)O[C@@]12CC[C@@](C)([C@H]1CC[C@](O)(CC)[C@H](C)O1)O2 | 100 | 12 | 10 | – | 38.3 | 3.2 | 10 (≈ 8.33 µg/mL) | –
CC[n+]1c(-c2ccccc2)c2cc(N)ccc2c2ccc(N)cc21 [HOMIDIUM BROMIDE] | 10 | 73.6 | 1 | – | 6.4 | 0.087 | 10 | –
CCNC(=O)N[C@H]1C=C[C@]2(O[C@H]([C@@H](CC)C(=O)[C@@H](C)[C@@H](O)[C@H](C)[C@@H]3O[C@@H]([C@@H](CC)C(=O)O)CC[C@@H]3C)[C@@H](C)C[C@H]2C)O[C@@]12CC[C@@](C)([C@H]1CC[C@](O)(CC)[C@H](C)O1)O2 | 100 | 13.1 | 10 | – | 42 | 3.2 | 10 (≈ 8.21 µg/mL) | –
CC[C@@H](C(=O)[C@@H](C)[C@@H](O)[C@H](C)[C@@H]1O[C@@H]([C@@H](CC)C(=O)O)CC[C@@H]1C)[C@H]1O[C@]2(C=C[C@@H](O)[C@]3(CC[C@@](C)([C@H]4CC[C@](O)(CC)[C@H](C)O4)O3)O2)[C@H](C)C[C@@H]1C [SALINOMYCIN] | 100 | 74.1 | 100 | Active | 20 | 0.27 | 1 (≈ 0.751 µg/mL) | > 6.2
CC[C@@H](C(=O)[C@@H](C)[C@@H](O)[C@H](C)[C@@H]1O[C@@H]([C@@H](CC)C(=O)O)CC[C@@H]1C)[C@H]1O[C@]2(C=C[C@H](NC(=S)Nc3ccccc3)[C@]3(CC[C@@](C)([C@H]4CC[C@](O)(CC)[C@H](C)O4)O3)O2)[C@H](C)C[C@@H]1C | 10 | 40.5 | 10 | Active | 8.9 | 0.22 | 1 (≈ 0.885 µg/mL) | –
CCNC(=S)N[C@H]1C=C[C@]2(O[C@H]([C@@H](CC)C(=O)[C@@H](C)[C@@H](O)[C@H](C)[C@@H]3O[C@@H]([C@@H](CC)C(=O)O)CC[C@@H]3C)[C@@H](C)C[C@H]2C)O[C@@]12CC[C@@](C)([C@H]1CC[C@](O)(CC)[C@H](C)O1)O2 | 100 | 56.1 | 100 | – | 18.5 | 0.33 | 1 (≈ 0.837 µg/mL) | –
CCCCNC(=O)N[C@H]1C=C[C@]2(O[C@H]([C@@H](CC)C(=O)[C@@H](C)[C@@H](O)[C@H](C)[C@@H]3O[C@@H]([C@@H](CC)C(=O)O)CC[C@@H]3C)[C@@H](C)C[C@H]2C)O[C@@]12CC[C@@](C)([C@H]1CC[C@](O)(CC)[C@H](C)O1)O2 | 100 | 55 | 100 | Active | 19.8 | 0.36 | 1 (≈ 0.849 µg/mL) | –
CC[C@@H](C(=O)[C@@H](C)[C@@H](O)[C@H](C)[C@@H]1O[C@@H]([C@@H](CC)C(=O)O)CC[C@@H]1C)[C@H]1O[C@]2(C=C[C@H](NC(=O)Nc3cccc4ccccc34)[C@]3(CC[C@@](C)([C@H]4CC[C@](O)(CC)[C@H](C)O4)O3)O2)[C@H](C)C[C@@H]1C | 100 | 7.1 | 10 | – | 13.5 | 1.9 | 10 (≈ 9.19 µg/mL) | –
CCCCNC(=S)N[C@H]1C=C[C@]2(O[C@H]([C@@H](CC)C(=O)[C@@H](C)[C@@H](O)[C@H](C)[C@@H]3O[C@@H]([C@@H](CC)C(=O)O)CC[C@@H]3C)[C@@H](C)C[C@H]2C)O[C@@]12CC[C@@](C)([C@H]1CC[C@](O)(CC)[C@H](C)O1)O2 | 10 | 46.7 | 10 | Active | 8.4 | 0.18 | 1 (≈ 0.865 µg/mL) | –
CC[C@@H](C(=O)[C@@H](C)[C@@H](O)[C@H](C)[C@@H]1O[C@@H]([C@@H](CC)C(=O)O)CC[C@@H]1C)[C@H]1O[C@]2(C=C[C@H](NC(=O)NCCCl)[C@]3(CC[C@@](C)([C@H]4CC[C@](O)(CC)[C@H](C)O4)O3)O2)[C@H](C)C[C@@H]1C | 100 | 12 | 10 | – | 38.5 | 3.2 | 10 (≈ 8.56 µg/mL) | –
CC[C@@H](C(=O)[C@@H](C)[C@@H](O)[C@H](C)[C@@H]1O[C@@H]([C@@H](CC)C(=O)O)CC[C@@H]1C)[C@H]1O[C@]2(C=C[C@H](NC(=O)NCc3ccccc3)[C@]3(CC[C@@](C)([C@H]4CC[C@](O)(CC)[C@H](C)O4)O3)O2)[C@H](C)C[C@@H]1C | 100 | 11.1 | 10 | – | 16.7 | 1.5 | 10 (≈ 8.83 µg/mL) | –
CCCCCCCCNC(=O)N[C@H]1C=C[C@]2(O[C@H]([C@@H](CC)C(=O)[C@@H](C)[C@@H](O)[C@H](C)[C@@H]3O[C@@H]([C@@H](CC)C(=O)O)CC[C@@H]3C)[C@@H](C)C[C@H]2C)O[C@@]12CC[C@@](C)([C@H]1CC[C@](O)(CC)[C@H](C)O1)O2 | 10 | 23.3 | 10 | – | 6.3 | 0.27 | 1 (≈ 0.905 µg/mL) | –
CC[C@@H](C(=O)[C@@H](C)[C@@H](O)[C@H](C)[C@@H]1O[C@@H]([C@@H](CC)C(=O)O)CC[C@@H]1C)[C@H]1O[C@]2(C=C[C@H](NC(=O)NCCCCl)[C@]3(CC[C@@](C)([C@H]4CC[C@](O)(CC)[C@H](C)O4)O3)O2)[C@H](C)C[C@@H]1C | 100 | 7.9 | 10 | – | 18.1 | 2.3 | 10 (≈ 8.7 µg/mL) | –
C=CCNC(=S)N[C@H]1C=C[C@]2(O[C@H]([C@@H](CC)C(=O)[C@@H](C)[C@@H](O)[C@H](C)[C@@H]3O[C@@H]([C@@H](CC)C(=O)O)CC[C@@H]3C)[C@@H](C)C[C@H]2C)O[C@@]12CC[C@@](C)([C@H]1CC[C@](O)(CC)[C@H](C)O1)O2 | 100 | 48.7 | 100 | – | 15.1 | 0.31 | 1 (≈ 0.849 µg/mL) | –
